GSIS activator – primary screen for activators of insulin secretion dependent on glucose, INS-1E cells, GLuc reporter luminescence | INS-1E GLuc reporter insulin secretion, 2-3 h | activation, % at 16.6 µM | hit rate 0.61% among 370,000 | AID 743287;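 active means lowest replicate activation of at least 40%, so every replicate reaches that level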
CFTR F508del cor – correctors of CFTR F508del function in bronchial epithelial cells | CFBE cells, YFP halide quenching; stimulated with forskolin plus potentiator P3; % fluorescence drop versus neutral controls | activity (quench increase), % at 7.58 µM | hit rate 0.36% among 350,000;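 active means mean added fluorescence quench of at least 8% versus neutral control, with both replicates also reaching 8%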;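 further: cells transiently co-express mutant CFTR-F508del with the halide-sensitive YFP; corrector assay measuring rescue of mutant channel to the surface after 24 h compound exposure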
miR-122 sensor – inhibitors of miR-122 in Huh7 cells. activation (reporter increase), % at 12.5 µM. hit rate 0.3% among 340,000. Huh7 miR-122 Renilla luciferase sensor, 48 h; neutral wells = 0, positive control = 100;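 active means mean replicate activation score at least 90 and every replicate individually at or above 90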;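 further: higher luciferase means less miR-122 activity so hits act as miR-122 inhibitors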
E-selectin induc – induces E-selectin expression in human endothelial cells. P16581. activation, % at 7.58 µM. AID 686992. hit rate 0.37% among 260,000. HUVEC E-selectin immunofluorescence imaging; normalized: neutral wells 0, TNF-alpha wells 100;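 active means mean E-selectin-positive cell signal at least 10% of the positive control, reached in at least 60% of replicates, without over 20% cell loss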
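Material: HUVEC primary endothelial cells; Amount: 3,000 cells per well; Dosing: single concentration; Medium: EGM-2 growth medium on 0.1% gelatin-coated wells; Read-out basis: percent E-selectin-positive cells; Signal: immunofluorescence imaging; Control set: TNF-alpha, DMSO.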
ERAP1 HTS inh – inhibitors of human ERAP1 aminopeptidase; Q9NZ08; recombinant ERAP1, Leu-AMC fluorescence, 60 min; inhibition, % at 10.7 µM; hit rate 0.15% among 340,000; AID 652197;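 active means mean replicate inhibition of at least 30%, or all replicates individually reaching that 30% level; inactive means mean below 30% and not every replicate reaching it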
Target sequence (Q9NZ08 whole entry, looked up): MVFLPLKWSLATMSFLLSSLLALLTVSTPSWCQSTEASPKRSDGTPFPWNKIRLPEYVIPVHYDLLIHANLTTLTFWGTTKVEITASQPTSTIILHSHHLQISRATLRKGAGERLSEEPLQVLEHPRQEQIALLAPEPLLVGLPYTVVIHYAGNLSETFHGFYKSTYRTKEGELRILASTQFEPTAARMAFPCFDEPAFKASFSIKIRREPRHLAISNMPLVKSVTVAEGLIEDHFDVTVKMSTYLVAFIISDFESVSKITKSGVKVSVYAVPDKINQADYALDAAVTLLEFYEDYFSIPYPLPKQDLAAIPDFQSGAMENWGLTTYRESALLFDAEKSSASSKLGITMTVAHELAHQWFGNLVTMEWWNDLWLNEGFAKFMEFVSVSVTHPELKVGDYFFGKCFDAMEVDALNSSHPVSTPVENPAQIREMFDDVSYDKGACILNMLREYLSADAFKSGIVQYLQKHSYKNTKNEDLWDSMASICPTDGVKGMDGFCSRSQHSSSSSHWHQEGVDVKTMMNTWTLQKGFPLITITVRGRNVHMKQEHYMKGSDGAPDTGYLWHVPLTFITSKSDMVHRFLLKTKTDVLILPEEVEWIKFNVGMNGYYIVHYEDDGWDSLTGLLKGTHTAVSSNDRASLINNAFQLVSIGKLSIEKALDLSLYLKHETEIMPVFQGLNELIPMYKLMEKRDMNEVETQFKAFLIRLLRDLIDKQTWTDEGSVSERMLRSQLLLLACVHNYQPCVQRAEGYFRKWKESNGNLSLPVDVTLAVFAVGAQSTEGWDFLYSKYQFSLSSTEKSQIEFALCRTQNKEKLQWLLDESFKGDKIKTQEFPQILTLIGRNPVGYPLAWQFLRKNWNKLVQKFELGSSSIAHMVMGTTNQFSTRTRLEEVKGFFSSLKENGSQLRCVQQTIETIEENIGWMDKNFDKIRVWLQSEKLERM
DENV2 CPE rescue – protects cells from dengue virus 2 cytopathic effect; DENV2-infected cells, cytopathic effect rescue, plate reader; CPE inhibition, % at 9.99 µM; hit rate 1.7% among 350,000; in the data active means CPE inhibition above about 20%, passing the limit was not always enough; tested in BHK-21 cells
A number is an active result. Compounds with a hit are over-represented: about 2.6% of the library has one in this group of screens.

`C[C@@H]1CN([C@@H](C)CO)C(=O)c2cc(NS(=O)(=O)c3ccccc3)ccc2O[C@@H](C)CCCCO[C@@H]1CN(C)CC1CCCCC1` gave GSIS activator inactive, CFTR F508del cor inactive, miR-122 sensor inactive, E-selectin induc inactive, ERAP1 HTS inh inactive and DENV2 CPE rescue 55.
Screening CN(C)S(=O)(=O)c1ccc(C(=O)OCC(=O)NCc2ccccc2)cc1 returned GSIS activator inactive, CFTR F508del cor inactive, miR-122 sensor inactive, E-selectin induc inactive, ERAP1 HTS inh inactive and DENV2 CPE rescue inactive.
O=C(COC(=O)COc1ccc(Cl)cc1Br)NCCC1=CCCCC1 was read as GSIS activator inactive, CFTR F508del cor inactive, E-selectin induc 29, ERAP1 HTS inh inactive and DENV2 CPE rescue inactive.
N#C[C@H]1[C@@H](c2ccccc2C2=CCCC2)[C@@H](CO)N1C(=O)c1cccc(F)c1 was read as GSIS activator inactive, CFTR F508del cor inactive, E-selectin induc inactive, ERAP1 HTS inh inactive and DENV2 CPE rescue 71.
CCS(=O)(=O)N1CCC2(CC1)CN(C(=O)NC(C)C)[C@H](CO)c1c2c2ccc(OC)cc2n1C was read as GSIS activator inactive, CFTR F508del cor inactive, E-selectin induc inactive, ERAP1 HTS inh inactive and DENV2 CPE rescue inactive.
`CC(=O)N1Cc2cc(C(=O)NCc3cc(F)cc(F)c3)nc(-c3cccc(C4=CCCC4)c3)c2[C@H]1CCO` gave CFTR F508del cor inactive, ERAP1 HTS inh inactive and DENV2 CPE rescue inactive.
Screening COc1ccc(CN(C)C[C@H]2Oc3ccc(NS(=O)(=O)c4c(C)noc4C)cc3C(=O)N([C@H](C)CO)C[C@@H]2C)cc1 returned GSIS activator inactive, CFTR F508del cor inactive, miR-122 sensor inactive, E-selectin induc inactive, ERAP1 HTS inh inactive and DENV2 CPE rescue inactive.
COC(=O)[C@]1(Cc2ccccc2)N[C@H](CN(C)C(=O)Nc2ccccc2)[C@@H]2C(=O)N(Cc3ccccc3)C(=O)[C@@H]21 was read as GSIS activator inactive, CFTR F508del cor inactive, E-selectin induc inactive and DENV2 CPE rescue inactive.
Screening Cc1ccc(S(=O)(=O)N(C)C[C@@H]2OCCCC[C@H](C)Oc3ccc(NS(=O)(=O)c4cccs4)cc3C(=O)N([C@H](C)CO)C[C@H]2C)cc1 returned GSIS activator inactive, CFTR F508del cor inactive, miR-122 sensor inactive, ERAP1 HTS inh inactive and DENV2 CPE rescue inactive.
Cn1c(=O)c2[nH]c(CCCCc3nc4ccccc4[nH]3)nc2n(C)c1=O was read as GSIS activator inactive, CFTR F508del cor inactive, miR-122 sensor inactive, ERAP1 HTS inh inactive and DENV2 CPE rescue 47.
For CCC(=O)N1CC[C@@H]2[C@@H](CO)Nc3ccc(-c4ccc(OC)cc4)cc3[C@@H]21 the results were GSIS activator inactive, CFTR F508del cor inactive, miR-122 sensor inactive, E-selectin induc inactive and DENV2 CPE rescue 131.
`COc1ccc2c3c(n(C)c2c1)[C@H](CO)NCC31CN(C(=O)Nc2ccccc2F)C1` gave GSIS activator inactive, CFTR F508del cor inactive, E-selectin induc inactive, ERAP1 HTS inh inactive and DENV2 CPE rescue 41.
`CCC(=O)Nc1ccc2c(c1)OC[C@H](C)N(Cc1ccccc1OC)C[C@H](C)[C@H](OC)CN(C)C2=O` gave GSIS activator inactive, CFTR F508del cor inactive, E-selectin induc inactive, ERAP1 HTS inh inactive and DENV2 CPE rescue inactive.
O=C(C[C@H]1CC[C@@H]2[C@H](COC[C@@H](O)CN2Cc2ccc(Oc3ccccc3)cc2)O1)N1CCCCC1 was read as GSIS activator inactive, CFTR F508del cor inactive, miR-122 sensor inactive, E-selectin induc inactive, ERAP1 HTS inh inactive and DENV2 CPE rescue inactive.
`CC(C)NC(=O)N(C)C[C@H]1OCc2cn(nn2)CCCC(=O)N([C@@H](C)CO)C[C@@H]1C` gave GSIS activator inactive, CFTR F508del cor inactive, miR-122 sensor inactive, E-selectin induc inactive, ERAP1 HTS inh inactive and DENV2 CPE rescue 32.
Screening Cc1ccccc1NS(=O)(=O)c1ccc(S(=O)(=O)N2CCCC2)cc1 returned GSIS activator inactive, CFTR F508del cor inactive, miR-122 sensor inactive, E-selectin induc inactive, ERAP1 HTS inh inactive and DENV2 CPE rescue 22.
For O=C1C(=C(I)I)c2ccccc2-c2ccccc21 the results were GSIS activator inactive, CFTR F508del cor inactive, E-selectin induc inactive, ERAP1 HTS inh 36 and DENV2 CPE rescue inactive.
`C[C@@H]1CN([C@H](C)CO)C(=O)CCCn2cc(nn2)CO[C@@H]1CN(C)S(=O)(=O)c1ccc2c(c1)OCCCO2` gave GSIS activator inactive, CFTR F508del cor inactive, miR-122 sensor inactive, E-selectin induc inactive, ERAP1 HTS inh inactive and DENV2 CPE rescue inactive.
`CC[C@H](C)C(C(=O)N1CCN(C(=O)OC(C)(C)C)CC1)n1cc(C(CC(C)C)NC(=O)OC(C)(C)C)nn1` (stereo partly drawn) gave GSIS activator inactive, CFTR F508del cor inactive, miR-122 sensor inactive, E-selectin induc inactive and DENV2 CPE rescue 32.
`COc1cccc(Nc2nc(N)nc(-c3oc4ccccc4c3C)n2)c1` gave GSIS activator inactive and miR-122 sensor inactive.
CCOC1=C2[C@H](c3ccc(C)cc3)N(S(=O)(=O)c3ccc(C)cc3)C[C@H]2n2c(=O)n(-c3ccccc3)c(=O)n2C1 was read as GSIS activator 52, CFTR F508del cor inactive, miR-122 sensor inactive, E-selectin induc inactive, ERAP1 HTS inh inactive and DENV2 CPE rescue inactive.
Screening C[C@@H]1CCCCO[C@H](CN(C)Cc2ccc(C(F)(F)F)cc2)[C@@H](C)CN([C@@H](C)CO)C(=O)c2cc(NS(=O)(=O)c3ccc(Cl)cc3)ccc2O1 returned GSIS activator inactive, CFTR F508del cor inactive, miR-122 sensor inactive, E-selectin induc inactive, ERAP1 HTS inh inactive and DENV2 CPE rescue inactive.
Screening CCC(=O)Nc1ccc2c(c1)OC[C@@H](C)N(C(=O)c1ccccc1F)C[C@H](C)[C@H](OC)CN(C)C2=O returned GSIS activator inactive, miR-122 sensor inactive, E-selectin induc inactive, ERAP1 HTS inh inactive and DENV2 CPE rescue inactive.
`C[C@H](CO)N1C[C@H](C)[C@@H](CN(C)C(=O)c2ccccc2)OCCCC[C@H](C)Oc2ccc(NC(=O)Cc3ccccc3)cc2C1=O` gave GSIS activator inactive, CFTR F508del cor inactive, miR-122 sensor inactive, E-selectin induc inactive, ERAP1 HTS inh inactive and DENV2 CPE rescue inactive.
For CN(c1cccc(NC(=O)c2ccc(C(C)(C)C)cc2)c1)S(C)(=O)=O the results were GSIS activator inactive, CFTR F508del cor inactive, miR-122 sensor inactive, E-selectin induc inactive, ERAP1 HTS inh inactive and DENV2 CPE rescue 21.
Screening CC1OC(OC2C(CO)OC(OCC3OC(OC(=O)[C@@]45CCC(C)(C)C[C@@H]4C4=CC[C@@H]6[C@@]7(C)CCC(OC8OCC(O)C(O)C8OC8OC(C)C(O)C(O)C8O)[C@@](C)(CO)C7CC[C@@]6(C)[C@]4(C)CC5)C(O)C(O)C3O)C(O)C2O)C(O)C(O)C1O (stereo partly drawn) returned GSIS activator inactive, CFTR F508del cor inactive, miR-122 sensor inactive, E-selectin induc inactive, ERAP1 HTS inh inactive and DENV2 CPE rescue inactive.
For C[C@H](CO)N1C[C@H](C)[C@@H](CN(C)C(=O)C2CCC2)Oc2cc(C3=CCCC3)ccc2S1(=O)=O the results were GSIS activator inactive, CFTR F508del cor inactive, miR-122 sensor inactive, E-selectin induc inactive, ERAP1 HTS inh inactive and DENV2 CPE rescue 32.5.

Bioassay records deposited in PubChem BioAssay by Broad Institute.
